From ChEMBL document CHEMBL4699495, “Synthesis and biological evaluation of 5'-C-methyl nucleotide prodrugs for treating HCV infections” (Bioorg Med Chem Lett, 2020) come the findings set out here.

The test system of one data set is Hepatitis C virus. Put plainly: Antiviral activity against HCV subtype 1b infected in human HuH-7-Luc/Neo-ET cells by luciferase replicon-reporter gene assay. The class given is functional, organism-based, Hepacivirus hominis. A digest of the protocol:
(§1)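 HCV genotype 1b subgenomic replicon carried in Huh-7 Luc/Neo ET cells. Antiviral EC50 and cytotoxic TC50 were both determined in these cells. Each value is the average of triplicate experiments.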

Data set [1] can be described thus: Therapeutic index, ratio of TC50 for human HuH-7-Luc/Neo-ET cells to EC50 for HCV infected in human HuH7-Luc/Neo-ET cells. Format: toxicity. A digest of the protocol:
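Therapeutic index calculated as TC50/EC50. Both values came from Huh-7 Luc/Neo ET cells bearing an HCV genotype 1b replicon, and each was averaged from triplicate experiments.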

Data set [2] in a line: Cytotoxicity against human HuH-7-Luc/Neo-ET cells. The class given is cell-based. The note with it: read-out: TC50 (the source's name). A digest of the protocol: as §1

The structures appear in SMILES notation.

Turning to `CCCCCCCCCC(=O)Oc1ccc(COP(=O)(OCc2ccc(OC(=O)CCCCCCCCC)cc2)OP(=O)([O-])OC[C@H]2O[C@@H](n3ccc(=O)[nH]c3=O)[C@](C)(O)[C@@H]2O)cc1.CCCC[N+](CCCC)(CCCC)CCCC`, a half-maximal response with Hepatitis C virus (EC50) required 0.04 µM. Besides, the selectivity ratio in data set [1] was over 2590. For the same molecule, in data set [2], the CC50 is over 100 µM.

With `CC(C)OC(=O)[C@H](C)N[P@](=O)(OC[C@H]1O[C@@H](n2ccc(=O)[nH]c2=O)[C@](C)(O)[C@@H]1O)Oc1ccccc1`, in the data set on Hepatitis C virus, the response was half-maximal at 0.03 µM (EC50). Besides, the selectivity ratio in data set [1] was 2780. For the same molecule, in data set [2], the CC50 was determined as 85.6 µM.

`CC(C)OC(=O)[C@H](C)N[P@](=O)(OC[C@H]1O[C@@H](n2ccc(=O)[nH]c2=O)[C@](C)(F)[C@@H]1O)Oc1ccccc1` [SOFOSBUVIR]: the EC50 (usually the concentration that produces a half-maximal response) in the data set on Hepatitis C virus worked out at 0.03 µM. For the same molecule, in data set [1], the selectivity ratio was over 29.2. Further, the CC50 in data set [2] is over 1 µM.

In the case of `CC(C)OC(=O)[C@H](C)N[P@@](=O)(Oc1ccccc1)O[C@@H](C)[C@H]1O[C@@H](n2ccc(=O)[nH]c2=O)[C@](C)(O)[C@@H]1O`, in the data set on Hepatitis C virus, the response was half-maximal at 7.75 µM (EC50). The selectivity ratio in data set [1] is over 12.9. Further, the CC50 in data set [2] was over 100 µM.

Turning to `CC(C)OC(=O)[C@H](C)N[P@@](=O)(Oc1ccccc1)O[C@H](C)[C@H]1O[C@@H](n2ccc(=O)[nH]c2=O)[C@](C)(O)[C@@H]1O`, in the data set on Hepatitis C virus, the EC50 amounted to 1.49 µM. For the same molecule, the selectivity ratio in data set [1] is over 67.1. In data set [2], the CC50 was over 100 µM.

For the molecule `CCCCCCCCCC(=O)Oc1ccc(COP(=O)(OCc2ccc(OC(=O)CCCCCCCCC)cc2)OP(=O)([O-])O[C@@H](C)[C@H]2O[C@@H](n3ccc(=O)[nH]c3=O)[C@](C)(O)[C@@H]2O)cc1.CCCC[N+](CCCC)(CCCC)CCCC`, it took 25.3 µM to reach a half-maximal effect with Hepatitis C virus (EC50). Also, in data set [1], the selectivity ratio was 3.29. Besides, the CC50 in data set [2] was over 83.2 µM.

In turn, `CCCCCCCCCC(=O)Oc1ccc(COP(=O)(OCc2ccc(OC(=O)CCCCCCCCC)cc2)OP(=O)([O-])O[C@H](C)[C@H]2O[C@@H](n3ccc(=O)[nH]c3=O)[C@](C)(O)[C@@H]2O)cc1.CCCC[N+](CCCC)(CCCC)CCCC` showed a concentration giving a half-maximal response (EC50) with Hepatitis C virus of 2.6 µM. In addition, the selectivity ratio in data set [1] was over 38.5. Moreover, in data set [2], the CC50 is over 100 µM.
